Measurements published in ChEMBL document CHEMBL1145953 (J Med Chem, 2003).

How the values were obtained:
[1] = biological target: Adenosine receptors; A1 & A3 (Homo sapiens) (UniProt P30542+P0DMS8); assay: Ratio of binding affinity for human adenosine A1 and A3 receptors; assay type: protein assay
Adenosine receptor A3 [2] = biological target: T1, Adenosine receptor A3 (Homo sapiens, UniProt P0DMS8); assay: Binding affinity using [125I]ABA against human Adenosine A3 receptor
T1 sequence (P0DMS8 whole entry): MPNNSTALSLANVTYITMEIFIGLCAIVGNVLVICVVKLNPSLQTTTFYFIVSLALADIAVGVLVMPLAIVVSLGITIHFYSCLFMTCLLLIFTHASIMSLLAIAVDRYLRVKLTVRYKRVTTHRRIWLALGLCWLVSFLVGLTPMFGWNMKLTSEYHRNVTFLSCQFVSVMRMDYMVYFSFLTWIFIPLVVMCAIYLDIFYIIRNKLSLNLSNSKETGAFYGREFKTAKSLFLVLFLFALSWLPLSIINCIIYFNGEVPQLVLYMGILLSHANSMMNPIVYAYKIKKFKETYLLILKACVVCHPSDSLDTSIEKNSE

Adenosine receptor A1 = biological target: T2, Adenosine receptor A1 (Homo sapiens, UniProt P30542); assay: Binding affinity using [125I]ABA against human Adenosine A1 receptor
T2 sequence (P30542 whole entry): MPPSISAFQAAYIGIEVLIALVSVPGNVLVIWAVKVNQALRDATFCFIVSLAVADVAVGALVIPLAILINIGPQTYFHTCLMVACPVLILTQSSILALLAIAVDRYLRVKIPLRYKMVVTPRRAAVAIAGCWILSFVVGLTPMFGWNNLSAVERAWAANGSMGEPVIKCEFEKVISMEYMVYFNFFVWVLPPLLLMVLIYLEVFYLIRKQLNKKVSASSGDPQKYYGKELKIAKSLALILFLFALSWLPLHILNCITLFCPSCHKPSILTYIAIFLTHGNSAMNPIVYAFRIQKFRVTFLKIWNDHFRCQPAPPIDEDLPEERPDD

Adenosine receptor A3 [3] = biological target: T1, Adenosine receptor A3; assay: Inhibition of isoproterenol-stimulated cAMP accumulation in HEK 293 cells expressing human Adenosine A3 receptor; assay type: functional, cell-based, HEK293
How it was run: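 Functional assay in HEK 293 cells with recombinant human A3 receptors. Cells are stimulated with isoproterenol, and the drop in cAMP accumulation is measured over a concentration–response range. EC50 comes from the curve. Mean and SEM of three experiments, each run in duplicate.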

[4] = Tested for pKa value of compound; assay type: physicochemical

| Ratio [1] | Ki (Adenosine receptor A3 [2]) | Ki (Adenosine receptor A1) | EC50 (Adenosine receptor A3 [3]) | pKa [4] | SMILES |
| --- | --- | --- | --- | --- | --- |
| 194 | 120 nM |  |  |  | CNC(=O)[C@H]1O[C@@H](n2cnc3c(NC)ncnc32)[C@H](O)[C@@H]1N |
| 42 | 1.6 nM | 68 nM |  |  | CNC(=O)[C@H]1O[C@@H](n2cnc3c(NCc4cc(Cl)ccc4OCc4cc(C)no4)ncnc32)[C@H](O)[C@@H]1O |

More lines, now with the values behind:

| SMILES | Ratio [1] | Ki (Adenosine receptor A3 [2]) | Ki (Adenosine receptor A1) | EC50 (Adenosine receptor A3 [3]) | pKa [4] |
| --- | --- | --- | --- | --- | --- |
| CNC(=O)[C@H]1O[C@@H](n2cnc3c(NCc4cc(Cl)ccc4OCc4cc(C)no4)ncnc32)[C@H](O)[C@@H]1N |  | 5.8 nM | 7300 nM | 3.4 nM | 6.25 |
| CNC(=O)[C@H]1O[C@@H](n2cnc3c(NC)ncnc32)[C@H](O)[C@@H]1O | 13 | 4.8 nM | 65 nM |  |  |
| CNC(=O)[C@H]1O[C@@H](n2cnc3c(NCc4cccc(I)c4)ncnc32)[C@H](O)[C@@H]1N | 64 | 72 nM | 4600 nM |  |  |
